Data set [1] addresses T1, G-protein coupled bile acid receptor 1 (Homo sapiens) (UniProt Q8TDU6).
T1 sequence (whole entry): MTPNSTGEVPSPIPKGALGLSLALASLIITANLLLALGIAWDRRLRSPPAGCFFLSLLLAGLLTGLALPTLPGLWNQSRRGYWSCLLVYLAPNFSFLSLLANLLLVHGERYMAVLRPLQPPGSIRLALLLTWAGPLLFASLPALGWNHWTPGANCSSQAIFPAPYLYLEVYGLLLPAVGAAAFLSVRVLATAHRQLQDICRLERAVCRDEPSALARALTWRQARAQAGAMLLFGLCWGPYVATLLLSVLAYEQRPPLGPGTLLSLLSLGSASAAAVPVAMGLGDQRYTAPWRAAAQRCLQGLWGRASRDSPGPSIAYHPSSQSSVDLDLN
In words: Agonist activity at GPBAR1 receptor in human THP1 cells assessed as reduction in LPS-induced TNFalpha expression at 10 uM after 18 hrs by RT-PCR analysis. Type of data set: cell-based. The note with it: THP-1. Summed up:
(§1)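 THP1 monocytic/macrophage cells primed with LPS, then coincubated with or without test agent at 10 μM; expression of cytokine genes (IL-1β, IL-6, TNF-α, IL-10) measured.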

Data set [2] is described as follows: Aqueous solubility of compound in pH 7.4 PBS/MeOH at 10 mM after 24 hrs by LC-MS analysis. Type of data set: physicochemical. The settings on record: buffer, pH 7.4, 24 h, 10000 µM.
Data set [3] concerns the target T1, G-protein coupled bile acid receptor 1 (Homo sapiens). Nature of the data set: Transactivation of human GPBAR1 receptor expressed in HEK293T cells assessed as maximum receptor activation at 10 uM after 18 hrs by cAMP response element driven renilla-luciferase dual reporter gene assay relative to TLCA. Type of data set: functional, cell-based. The note with it: HEK-293T. Put shortly:
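HEK-293T cells transfected with GPBAR1 and a CRE-driven luciferase reporter, exposed to compound at 10 μM. Efficacy is maximal CRE transactivation as percent of that caused by TLCA (10 μM). One experiment, triplicate.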

Data set [4] has as its target T2, Bile acid receptor (Homo sapiens) (UniProt Q96RI1).
T2 sequence (whole entry): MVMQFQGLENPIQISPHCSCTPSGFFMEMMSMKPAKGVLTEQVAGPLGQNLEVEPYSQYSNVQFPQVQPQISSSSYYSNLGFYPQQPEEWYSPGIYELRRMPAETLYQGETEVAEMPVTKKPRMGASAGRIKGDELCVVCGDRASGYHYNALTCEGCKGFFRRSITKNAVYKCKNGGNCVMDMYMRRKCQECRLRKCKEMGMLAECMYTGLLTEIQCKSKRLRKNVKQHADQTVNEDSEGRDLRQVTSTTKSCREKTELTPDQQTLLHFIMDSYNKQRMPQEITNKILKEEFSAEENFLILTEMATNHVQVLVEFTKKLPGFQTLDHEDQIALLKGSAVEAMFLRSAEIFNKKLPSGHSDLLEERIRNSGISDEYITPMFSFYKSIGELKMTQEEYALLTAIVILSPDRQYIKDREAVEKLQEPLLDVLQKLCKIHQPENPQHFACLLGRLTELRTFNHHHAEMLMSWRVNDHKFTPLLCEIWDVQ
In words: Transactivation of FXR (unknown origin) expressed in HepG2 cells co-expressing pSG5RXR/pGL4.70 assessed as maximum receptor activation at 10 uM after 18 hrs by IR1 driven dual renilla-luciferase reporter gene assay relative to relative to CDCA. It counts as cell-based. Put shortly:
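FXR reporter assay in HepG2 cells transfected with FXR and an IR1-driven luciferase reporter, compound at 10 μM. Efficacy is maximal IR1 transactivation relative to CDCA (10 μM). One experiment, triplicate.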

For data set [5], the target named is T1, G-protein coupled bile acid receptor 1 (Homo sapiens). Nature of the data set: Agonist activity at GPBAR1 receptor in human THP1 cells assessed as reduction in LPS-induced IL-1beta expression at 10 uM after 18 hrs by RT-PCR analysis. Type of data set: cell-based. The note with it: THP-1. Put shortly: as §1
Data set [6] shares this target. In words: Agonist activity at GPBAR1 receptor in human THP1 cells assessed as reduction in LPS-induced IL-6 expression at 10 uM after 18 hrs by RT-PCR analysis. The note with it: THP-1. It counts as cell-based. Summed up: as §1
For another data set, the species on record is Homo sapiens. In words: Selectivity index, ratio of transactivation of human GPBAR1 receptor expressed in HEK293T cells assessed as maximum receptor activation at 10 uM to transactivation of human FXR (unknown origin) expressed in HepG2 cells co-expressing pSG5RXR/pGL4.70 assessed as maximum receptor activation at 10 uM. It counts as cell-based. Summed up: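 Ratio of percent activity at GPBAR1 (HEK-293T, CRE-luciferase, 10 μM, vs TLCA 10 μM) to percent activity at FXR (HepG2, IR1-luciferase, 10 μM, vs CDCA 10 μM). Both taken from the same triplicate experiment.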

For data set [7], the target named is T1, G-protein coupled bile acid receptor 1 (Homo sapiens). Nature of the data set: Transactivation of human GPBAR1 receptor expressed in HEK293T cells at 10 to 50 uM after 18 hrs by cAMP response element driven renilla-luciferase dual reporter gene assay. It counts as functional, cell-based. The note with it: HEK-293T.
Data set [8] addresses T2, Bile acid receptor (Homo sapiens). In words: Agonist activity at GST-tagged FXR-LBD (unknown origin) assessed as biotinylated SRC-1 recruitment at 10 uM after 30 mins by Alpha Screen assay. (Alpha assays give light when donor and acceptor beads are brought close together.)
Data set [9] addresses T3, G-protein coupled bile acid receptor 1 (Homo sapiens, UniProt Q8TDU6).
T3 sequence (Q8TDU6 whole entry): T1 sequence (whole entry)
In words: Agonist activity at human GPBAR1 receptor expressed in HEK293T cells after 18 hrs by cAMP response element driven renilla-luciferase dual reporter gene assay. It counts as functional, cell-based, HEK-293T. Summed up: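 GPBAR1 transactivation in transfected HEK-293T cells carrying a CRE-luciferase reporter; potency expressed as EC50. Data from one experiment run in triplicate.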
In general terms: Reporter assays use an easily measured gene product as a stand-in for the process of interest.

These results are taken from ChEMBL document CHEMBL4613298, “GPBAR1 Activation by C6-Substituted Hyodeoxycholane Analogues Protect against Colitis” (ACS Med Chem Lett, 2020).

The source made the active and inactive calls. The calls are words filed in the database; no cut-off is given here.

The EC50 is the concentration giving half of the maximal effect. Read a low EC50 as higher potency in that assay.

`C[C@H](CC#N)[C@H]1CC[C@H]2[C@@H]3C[C@](C)(O)[C@@H]4C[C@H](O)CC[C@]4(C)[C@H]3CC[C@]12C`: the outcome in data set [1], in [5] and in [6] was Active. For the same compound, in data set [2], the solubility result is on record as “Soluble”. Also, the max activation in data set [3] came out at 95.4%; in [4], 6.4%. Moreover, in the data set filed under Homo sapiens, the Selectivity Index stood at 14.9.

In the case of `C[C@H](CC#N)[C@H]1CC[C@H]2[C@@H]3C[C@@](O)(c4ccccc4)[C@@H]4C[C@H](O)CC[C@]4(C)[C@H]3CC[C@]12C`, the max activation is 38.8% in [3] and 18.2% in [4]. Moreover, the Selectivity Index in the data set listed under Homo sapiens is 2.13.

For the compound `C[C@H](CC#N)[C@H]1CC[C@H]2[C@@H]3C[C@@](C)(O)[C@H]4C[C@H](O)CC[C@]4(C)[C@H]3CC[C@]12C`, the outcome in [7] and in [8] was inactive.

Turning to `CC[C@@]1(O)C[C@H]2[C@@H]3CC[C@H]([C@H](C)CC#N)[C@@]3(C)CC[C@@H]2[C@@]2(C)CC[C@@H](O)C[C@@H]12`, the outcome in [1], in [5] and in data set [6] was Active. Further, the solubility entry in data set [2] was “Soluble”. The max activation in [3] was determined as 65.9%; in data set [4] it was 6.6%. The Selectivity Index in the data set filed under Homo sapiens is 9.9.

As to `CC(C)[C@]1(O)C[C@@H]2[C@H](CC[C@]3(C)[C@@H]([C@H](C)CC#N)CC[C@@H]23)[C@@]2(C)CC[C@@H](O)C[C@H]21`, the max activation was 22.2% in data set [3] and 4.3% in data set [4]. For the same compound, the Selectivity Index in the data set filed under Homo sapiens was 5.16.

For `C[C@H](CC#N)[C@H]1CC[C@H]2[C@@H]3C[C@@](C)(O)[C@@H]4C[C@H](O)CC[C@]4(C)[C@H]3CC[C@]12C`, the solubility result in data set [2] is given as “Soluble”. Moreover, the figures for the max activation in data set [3] and in data set [4] were 83.4% and 5.5%, respectively. For the same compound, the result in data set [5] and in data set [6] was Active. For the same compound, in the data set listed under Homo sapiens, the Selectivity Index is 15.1.

In the case of `C[C@H](CC#N)[C@H]1CC[C@H]2[C@@H]3C[C@H](O)[C@@H]4C[C@H](O)CC[C@]4(C)[C@H]3CC[C@]12C`, the max activation in data set [3] stood at 119%; in data set [4], 3.5%. Moreover, a half-maximal effect in data set [9] (EC50) was put at 2650 nM. Besides, in the data set listed under Homo sapiens, the Selectivity Index worked out at 33.9.

On to `C=CCCC[C@]1(O)C[C@H]2[C@@H]3CC[C@H]([C@H](C)CC#N)[C@@]3(C)CC[C@@H]2[C@@]2(C)CC[C@@H](O)C[C@@H]12`, for which the solubility result in data set [2] was “Soluble”. In addition, the max activation amounted to 90.1% in data set [3] and 1.6% in data set [4]. The outcome in [5] and in data set [6] was Active. Moreover, the Selectivity Index in the data set filed under Homo sapiens was found to be 56.3.

For `CCC[C@]1(O)C[C@H]2[C@@H]3CC[C@H]([C@H](C)CC#N)[C@@]3(C)CC[C@@H]2[C@@]2(C)CC[C@@H](O)C[C@@H]12`, the max activation in data set [3] was found to be 67.1%; in data set [4], 3.1%. Moreover, the Selectivity Index in the data set listed under Homo sapiens was 21.6.

`C[C@H](CC#N)[C@H]1CC[C@H]2[C@@H]3C[C@](O)(Cc4ccccc4)[C@@H]4C[C@H](O)CC[C@]4(C)[C@H]3CC[C@]12C`: the max activation in [3] was found to be 8.3%; in [4], 4.4%. For the same compound, the Selectivity Index in the data set listed under Homo sapiens is 1.88.

Take `C=CC[C@@]1(O)C[C@H]2[C@@H]3CC[C@H]([C@H](C)CC#N)[C@@]3(C)CC[C@@H]2[C@@]2(C)CC[C@@H](O)C[C@@H]12`: the max activation in data set [3] stood at 62.5%; in data set [4], 4.1%. The same compound came in with an EC50 in data set [9] of 100 nM. Besides, the Selectivity Index in the data set filed under Homo sapiens is 15.2.

On to `CCC[C@@]1(O)C[C@@H]2[C@H](CC[C@]3(C)[C@@H]([C@H](C)CC#N)CC[C@@H]23)[C@@]2(C)CC[C@@H](O)C[C@H]12`, for which the outcome in [7] and in data set [8] was inactive.

For the compound `CC[C@@]1(O)C[C@@H]2[C@H](CC[C@]3(C)[C@@H]([C@H](C)CC#N)CC[C@@H]23)[C@@]2(C)CC[C@@H](O)C[C@H]12`, the outcome in data set [7] and in [8] was inactive.

As for `C=CC[C@@]1(O)C[C@@H]2[C@H](CC[C@]3(C)[C@@H]([C@H](C)CC#N)CC[C@@H]23)[C@@]2(C)CC[C@@H](O)C[C@H]12`, the outcome in data set [7] and in data set [8] was inactive.

On to `C=C[C@]1(O)C[C@@H]2[C@H](CC[C@]3(C)[C@@H]([C@H](C)CC#N)CC[C@@H]23)[C@@]2(C)CC[C@@H](O)C[C@H]21`, for which the figures for the max activation in data set [3] and in [4] were 62.5% and 2.2%, respectively. Moreover, the Selectivity Index in the data set listed under Homo sapiens was 28.4.
